Measured values from ChEMBL document CHEMBL4422701, “Jatrophane Diterpenoids from Euphorbia glomerulans” (J Nat Prod, 2019).

Legend:
NCI/ADR-RES = test: Cytotoxicity in doxorubicin-resistant human MCF7/ADR cells assessed as reduction in cell viability incubated for 48 hrs by MTT assay; assay type: cell-based
Summary of the method: (§1)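 Cells grown in RPMI-1640 with 10% heat-inactivated FBS at 37 °C, 5% CO2. Compounds were dissolved in DMSO and given as serial dilutions to cells seeded at 5 × 10^3 per well in log phase, for 48 h. MTT (5 mg/mL) was then added for 4 h, formazan dissolved in DMSO, and absorbance read at 570 nm.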

MCF7 = test: Cytotoxicity in human MCF7 cells assessed as reduction in cell viability incubated for 48 hrs by MTT assay; assay type: cell-based; conditions: MCF7, 48 h; summary of the method: as §1

SMILES | IC50 (NCI/ADR-RES) [µM] | IC50 (MCF7) [µM]
C=C1[C@H](O)[C@H]2[C@@H](OC(=O)c3ccccc3)[C@](C)(OC(C)=O)C[C@]2(O)[C@H](OC(C)=O)[C@@H](C)/C=C/C(C)(C)C(=O)[C@H](OC(C)=O)[C@H]1OC(C)=O | > 100 | > 100
C=C1[C@H](O)[C@H]2[C@@H](OC(=O)c3ccccc3)[C@](C)(O)C[C@]2(O)[C@H](OC(C)=O)[C@@H](C)/C=C/C(C)(C)C(=O)[C@H](OC(C)=O)[C@H]1OC(=O)c1ccccc1 | > 100 | > 100
C=C1[C@H](OC(C)=O)[C@H]2[C@@H](OC(=O)c3ccccc3)[C@](C)(O)C[C@]2(O)C(=O)[C@@H](C)/C=C/C(C)(C)C(=O)[C@H](OC(=O)C(C)C)[C@H]1OC(C)=O | > 100 | > 100
C=C1[C@H](OC(C)=O)CC(=O)C(C)(C)/C=C/[C@H](C)C(=O)[C@@]2(OC(C)=O)C[C@H](C)[C@H](OC(=O)c3ccccc3)[C@@H]2[C@H]1OC(C)=O | 39.3 | 51.1
C=C1[C@H](OC(C)=O)CC(=O)C(C)(C)/C=C/[C@H](C)C(=O)[C@@]2(OC(C)=O)C[C@H](C)[C@H](OC(C)=O)[C@@H]2[C@H]1OC(=O)c1ccccc1 | > 100 | > 100
C=C1[C@H](OC(C)=O)[C@H]2[C@@H](OC(=O)c3ccccc3)[C@](C)(OC(C)=O)C[C@]2(O)C(=O)[C@@H](C)/C=C/C(C)(C)C(=O)[C@H](OC(C)=O)[C@H]1OC(=O)C(C)C | > 100 | > 100
C=C1[C@H](OC(C)=O)[C@H]2[C@@H](OC(=O)c3ccccc3)[C@@H](C)C[C@]2(OC(C)=O)C(=O)[C@@H](C)/C=C/C(C)(C)C(=O)[C@H](O)[C@H]1OC(C)=O | > 100 | > 100
C=C1[C@H](OC(C)=O)[C@H]2[C@@H](OC(=O)c3ccccc3)[C@@H](C)C[C@]2(OC(C)=O)C(=O)[C@@H](C)/C=C/C(C)(C)C(=O)[C@H](OC(C)=O)[C@H]1OC(C)=O | > 100 | > 100
C=C1[C@H](OC(=O)c2ccccc2)[C@H]2[C@@H](OC(C)=O)[C@@H](C)C[C@]2(OC(C)=O)C(=O)[C@@H](C)/C=C/C(C)(C)C(=O)[C@H](O)[C@H]1OC(C)=O | > 100 | > 100
C=C1[C@H](OC(=O)c2ccccc2)[C@H]2[C@@H](OC(C)=O)[C@@H](C)C[C@]2(OC(C)=O)C(=O)[C@@H](C)/C=C/C(C)(C)C(=O)[C@H](OC(=O)c2ccccc2)[C@H]1OC(C)=O | > 100 | > 100
C=C1[C@H](OC(=O)c2ccccc2)[C@@H](OC(C)=O)[C@@H](OC(C)=O)C(C)(C)/C=C/[C@H](C)C(=O)[C@@]2(OC(C)=O)C[C@H](C)[C@H](OC(=O)c3ccccc3)[C@@H]2[C@H]1OC(C)=O | > 100 | > 100
C=C1[C@H](OC(C)=O)[C@H]2[C@@H](OC(=O)c3ccccc3)[C@@H](C)C[C@]2(OC(C)=O)C(=O)[C@@H](C)/C=C/C(C)(C)C(=O)[C@H](O)[C@H]1OC(=O)c1ccccc1 | > 100 | > 100
C=C1[C@H](OC(C)=O)[C@H]2[C@@H](OC(=O)c3ccccc3)[C@](C)(O)C[C@]2(O)C(=O)[C@@H](C)/C=C/C(C)(C)C(=O)[C@H](OC(C)=O)[C@H]1OC(=O)c1ccccc1 | > 100 | > 100
C=C1[C@H](OC(C)=O)[C@H]2[C@@H](OC(=O)c3ccccc3)[C@](C)(OC(C)=O)C[C@]2(O)C(=O)[C@@H](C)/C=C/C(C)(C)C(=O)[C@H](OC(=O)C(C)C)[C@H]1OC(C)=O | > 100 | 50.2
C=C1[C@H](OC(C)=O)[C@H]2[C@@H](OC(=O)c3ccccc3)[C@@H](C)C[C@]2(O)C(=O)[C@@H](C)/C=C/C(C)(C)C(=O)[C@H](O)[C@H]1OC(C)=O | > 100 | > 100
C=C1[C@H](OC(C)=O)[C@H]2[C@@H](OC(=O)c3ccccc3)[C@@H](C)C[C@]2(OC(C)=O)C(=O)[C@@H](C)/C=C/C(C)(C)C(=O)[C@H](OC(C)=O)[C@H]1OC(=O)c1ccccc1 | > 100 | > 100
C=C1[C@H](OC(C)=O)[C@H]2[C@@H](OC(=O)CC(C)=O)[C@@H](C)C[C@]2(O)C(=O)[C@@H](C)/C=C/C(C)(C)C(=O)[C@H](OC(C)=O)[C@H]1OC(=O)c1ccccc1 | > 100 | > 100
COc1cccc2c1C(=O)c1c(O)c3c(c(O)c1C2=O)C[C@@](O)(C(=O)CO)C[C@@H]3O[C@H]1C[C@H](N)[C@H](O)[C@H](C)O1 [DOXORUBICIN] | 64.8 | 
